Assay outcomes from PubChem BioAssay.
In the library only some 12% were active in any assay of this set; here they are far more common.
Dynein cargo inh = blocks dynein driven cargo transport along microtubules | 3617.4 mouse cells, GR-EGFP nuclear translocation imaging; test concentration mostly 20 µM; stimulated with dexamethasone, 1 µM; hits give low values | 0.47% of 220,000 active | z-score, hits read low;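 active = plate z-score of nuclear minus cytoplasmic receptor signal below a set negative limit, without overly bright fluorescence or cell loss, cut at about -3.5 in these data, passing the limit was not always enough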;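 note: z-score of nuclear minus cytoplasmic ring GR-EGFP intensity difference per well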
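Also added – dexamethasone, 1.0 µM final · Buffer or medium – tet-free, stripped-serum medium · Schedule – induction 48 h, compound 1 h, agonist 30 min · Detection – formaldehyde fixation, Hoechst nuclear stain, 10x automated fluorescence imaging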
MT stabilize HCS = stabilizes microtubules in HeLa cells; HeLa tubulin immunostaining HCS, 24 h; share of cells brighter than vehicle mean+2SD; % tubulin-high responders, % at 10 µM; 0.83% of 200,000 active;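 active = plate Z-score above 3 for both tubulin-high and condensed-nucleus cell shares, with cell loss under 80%, at 10 µM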;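 note: anti alpha tubulin signal scored within the nucleus-defined area of each cell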
L major viab = Leishmania major promastigote growth inhibition; Leishmania major promastigotes, resazurin fluorescence viability; inhibition, % at 10 µM; 9% of 200,000 active; in the data active = inhibition above about 50%;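 note: promastigotes grown with compound for 44 hours at 28 °C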
bCat nuc transl = modulators of beta-catenin nuclear translocation; AID 1665; HeLa beta-catenin nuclear translocation, immunofluorescence imaging; 0.3% of 190,000 active; nuclear translocation activity, % at 5 µM;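 active = nuclear translocation activity above 50% at 5 µM, with a well cell count of 50 or more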;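 note: per-cell ratio of nuclear to cytoplasmic median beta-catenin stain intensity; plate controls were DMSO negative control for no effect and GSK-3 inhibitor IX positive control for full effect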
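Test system: human HeLa cell line; Doses: 5 µM primary, 0.02–20 µM confirmation; Incubation: 24 h compound exposure, 37°C; Detection: beta-catenin immunofluorescence imaging with DAPI; Read-out: beta-catenin nuclear/cytoplasmic ratio, % activation.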
CHOP inhibitor = blocks CHOP induction under ER stress; 3.8% of 220,000 active; AID 2732; inhibition, % at 10 µM; CHO-K1 CHOP-promoter luciferase, tunicamycin-induced, 15-18 h;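 active = compounds that reduced the stress-induced luciferase reporter signal by more than about 70% of percent inhibition, limit read from the data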;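 note: 0% = tunicamycin plus vehicle and 100% = wells without tunicamycin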
Autophagy HCS = modulators of autophagy; MEF GFP-LC3 puncta imaging; test concentration mostly 10 µM; calls only at 10 µM (by protocol); 0.98% of 190,000 active;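 active = percentage of spot-positive cells more than 3 SD above its plate mean, without a fluorescence outlier flag or 80% toxicity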;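 note: spot-positive cell cutoff set from DMSO-treated cells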
Active calls of the source: *; i = inactive; . = not tested or not shown; + = active, no number.

SMILES	Dynein cargo inh	MT stabilize HCS	L major viab	bCat nuc transl	CHOP inhibitor	Autophagy HCS
O=c1oc(-c2cccs2)nc2c1cnn2-c1ccccc1	-0.77	5	-12	0	70	i
CCOC(=O)C1=C(CC)Nc2ccccc2N=C1NC(=O)Nc1ccc(Cl)c(Cl)c1	1.2	2	97*	.	53	i
COc1ccc(-c2nn(-c3ccccc3)cc2/C=N/NC(=O)c2ccc3c(c2)OCO3)cc1	-0.44	3	17	0	-10	i
Cc1ccc2ccc(C(Nc3cccc(C(F)(F)F)c3)c3cccnc3)c(O)c2n1 (stereo unspecified)	1.6	5	100*	-6	-4	i
O=C(/C=C/c1cn(CC(O)CN2CCCCCC2)c2ccccc12)c1cccs1 (stereo unspecified)	5.5	3	100*	5	-10	i
Cc1c(N=Cc2c(O)n(C3CCCCC3)c(=O)[nH]c2=O)c(=O)n(-c2ccccc2)n1C	1.2	4	1	-7	25	i
O=[N+]([O-])c1cccc(C2NCC(c3ccccc3Cl)c3c2[nH]c2ccccc32)c1 (stereo unspecified)	-0.074	2	38	-2	85*	i
CC(C)(C)C1CCC2(CC1)SCC(=O)N2c1ccccc1 (stereo unspecified)	1.1	5	-1	1	77*	i
Cc1[nH]nc2c1C1(CCN(C(=O)OCc3ccccc3)CC1)C(C#N)=C(N)O2	-1.1	3	-1	-1	73*	i
CC(C)Oc1ccc(/C=N/NC(=O)c2ccc(N(Cc3ccccc3)S(C)(=O)=O)cc2)cc1	4.5	5	3	0	21	i
COc1ccc(CNC(=O)C/C(C)=N/NC(=O)C23CC4CC(CC(C4)C2)C3)cc1	-0.046	3	-3	-1	-6	i
O=C(/C=C/c1ccccc1)NC1CCSC1=O (stereo unspecified)	0.86	2	-2	-1	19	i
Cc1nc(NC(=O)c2cc3c(C)nn(-c4ccccc4)c3s2)sc1C(=O)Nc1ccccc1	2	2	23	.	-18	i
CC(=O)CCc1ccc(OCCCCN2CCC(Cc3ccccc3)CC2)cc1	-0.26	4	94*	0	-7	+
COc1ccc2c(Cl)c(C(=O)NCCCn3ccnc3)sc2c1	-0.71	4	100*	0	22	i
O=C(O)CCCCn1c(SCC(=O)Nc2ccccc2C(F)(F)F)nc2ccsc2c1=O	0.35	4	-6	-5	-1	i
CCc1nc(N(CC)CC)c2oc3ccccc3c2n1	-0.19	10	31	.	91*	i
O=C(Nc1cccc2ccccc12)c1nn(C23CC4CC(CC(C4)C2)C3)cc1[N+](=O)[O-]	0.39	4	81*	-2	-5	i
CC(OC(=O)c1ccc2c(c1)C(=O)N(Cc1ccncc1)C2=O)C(=O)Nc1cccc(Cl)c1Cl (stereo unspecified)	-0.79	5	-7	0	11	i
S=C(c1ccc(-c2ccccc2Cl)o1)N1CCOCC1	-0.35	6	-9	-3	71*	i
COc1cc(NC(=O)c2cccs2)ccc1NC(=O)c1cc2ccccc2o1	0.34	3	-6	-3	91*	i
Cc1nc(SCC(=O)Nc2cccnc2Cl)nc(C)c1C	-0.4	3	-3	-1	13	i
N#Cc1ccccc1NC(=O)CSC1=Nc2ccccc2C2CC=NN12 (stereo unspecified)	-2.3	3	17	-3	7	i
CCOc1ccc2nc(SCc3ccc(C(=O)OC)o3)[nH]c2c1	0.43	2	0	1	-28	i
COc1cc(Br)cc(/C=N/NC(=O)Cc2ccc(C(F)(F)F)cc2[N+](=O)[O-])c1O	-0.56	10	73*	2	26	i
SMILES	Dynein cargo inh	MT stabilize HCS	L major viab	bCat nuc transl	CHOP inhibitor	Autophagy HCS
N#C[C@H]1[C@H](c2ccccc2)[C@](C#N)(C(=O)c2ccccc2)[C@@H]2C=Cc3ccccc3N21	-1.8	25*	48	78*	-14	i
CN(c1ccccc1)S(=O)(=O)c1cccc(NC(=O)c2ccc3ncsc3c2)c1	0.13	.	.	-1	32	.
Cc1ccc(S(=O)(=O)NCc2ccc(C(=O)NCCN(Cc3ccccc3)C(C)C)cc2)cc1	2.6	3	67*	0	46	i
COc1ccc(/C=C/C(=O)O)cc1S(=O)(=O)N1CCC(C)CC1	-0.93	.	.	0	5	.
COc1ccccc1C(=O)Nc1nnc(-c2ccc(Cl)cc2)o1	0.29	.	.	2	-7	.
COc1ccc(/C=N/NC(=O)CCn2nc(C)cc2C)cc1	-0.89	.	.	-2	-1	.
COc1ccc(NC(=O)c2nc[nH]c2C(=O)N[C@@H](C)C(=O)OC(C)(C)C)cc1	-0.11	.	.	0	25	.
CC(=O)O[C@H]1CC2(C)[C@@H](C[C@@H](O)[C@H]3[C@@]4(C)CC[C@@H](O)[C@@H](C)[C@@H]4CC[C@@]32C)C1=C(CCC=C(C)C)C(=O)O (stereo partly specified)	.	.	.	.	0	.
O=C(NCCCN1CCOCC1)c1cccc(S(=O)(=O)Nc2cc(Cl)ccc2Cl)c1	-1.2	3	-7	0	-26	i
CCN(CC(=O)Nc1c(F)cccc1F)C(=O)CCc1ccc(OC)cc1	1.3	5	5	-3	12	i
O=C(Nc1ccccc1)c1ccccc1Oc1ccc(C(F)(F)F)cc1[N+](=O)[O-]	-0.76	3	9	0	71*	i
CC(C)c1ccccc1NC(=O)CCc1nc2ccccc2s1	-0.81	3	0	0	12	i
CCn1ccnc1CNCc1cn(-c2cc(C)ccc2C)nc1-c1ccccc1	2	3	65*	0	17	i
CCCSc1nc2c(cnn2-c2ccccc2)c(=O)[nH]1	-0.14	3	-7	-2	80*	i
COC(=O)c1c(-c2ccc(F)cc2)csc1NC(=O)c1ccco1	-0.43	2	1	2	-30	i
CC(C)CC1NC(=O)N(Cc2nc3ccccc3s2)C1=O (stereo unspecified)	0.17	.	.	0	-11	.
O=C(NC1CCCC1)c1ccc(CSCc2ccccc2F)o1	-0.54	1	89*	-3	-20	i
CC(C)N1CSC(=S)N(Cc2ccccc2)C1	-1	2	75*	0	24	i
COc1ccc(N2CCN(C(=O)c3ccc(C(C)(C)C)cc3)CC2)cc1	0.22	3	0	.	85*	i
O=C(Cn1c(C2CC2)nc2ccccc2c1=O)Nc1ccc(Br)cc1	-0.54	2	-10	0	84*	i
N=c1sccn1CC(=O)Nc1ccc(Cl)cc1[N+](=O)[O-]	-0.34	.	.	-2	-8	.
CN(C)S(=O)(=O)c1cccc(C(=O)NCC2(N3CCOCC3)CCCCC2)c1	0.63	.	.	0	11	.
N=C1C(c2ccccc2)=C(O)CN1c1ccc2c(c1)OCO2	-0.78	7	-4	1	10	i
CCO[C@H]1OC(C(=O)N2CCN(Cc3ccc4c(c3)OCO4)CC2)=C[C@@H](C2CC2)[C@@H]1CCCO	0.41	3	77*	-1	8	i
Cc1cc(C)nc(SCCn2c(N3CCOCC3)nc3c2c(=O)[nH]c(=O)n3C)n1	0.97	1	-6	-1	-12	i
